Assay results taken from ChEMBL document CHEMBL2029266, “Discovery and evaluation of selective N-type calcium channel blockers: 6-unsubstituted-1,4-dihydropyridine-5-carboxylic acid derivatives” (Bioorg Med Chem Lett, 2012).

Columns and labels:
[1] = biological target: Voltage-dependent N-type calcium channel subunit alpha-1B (Homo sapiens, UniProt Q00975); test: Inhibition of N-type voltage-dependent calcium channel CaV2.2 in human IMR32 cells assessed as inhibition of KCl-induced increase in intracellular calcium concentration preincubated for 4 to 5 mins before KCl challenge; assay type: cell-based, IMR-32
Method in brief: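 IMR-32 cells on poly-L-lysine/collagen dishes, differentiated with 1 mM dibutyl-cAMP and 2.5 µM bromodeoxyuridine for 10–14 days. Loaded with 2.5 µM fura-2/AM, 37 °C, 30 min. HEPES recording medium with 1 µM nifedipine throughout. Calcium rise evoked by 60 mM KCl for 6 s, repeated every 5 min. Compound at 0.1, 1 or 10 µM; IC50 from ≥2 independent experiments.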

[2] = biological target: T1, Voltage-gated L-type calcium channel (Rattus norvegicus, UniProt P22002+Q02485+P27732); test: (§1) Inhibition of L-type voltage-dependent calcium channel in Sprague-Dawley rat aorta at 10 uM by Magnus method; assay type: tissue-based; conditions: 10 µM
Method in brief: (§2)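 Rat aortic ring in organ bath, Tyrode's solution pH 7.4, 37 °C, 95% O2/5% CO2. Equilibrated 1 h at 2 g resting tension. Then exposed to high-K+ Tyrode (50 mM KCl replacing NaCl) and to normal Tyrode, 45 min each. Activity reported as inhibition or IC50.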

[3] = test system: Rattus norvegicus; test: Analgesic activity in Sprague-Dawley rat assessed as inhibition of formalin-induced pain at 100 mg/kg, po; assay type: functional
Method in brief: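 Formalin injected into the rat footpad; phase II pain responses scored after oral dosing. Read-out is % inhibition relative to the control group, n = 3 animals at this dose.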

[4] = biological target: L-type voltage-dependent calcium channel (Rattus norvegicus, UniProt P22002+P27732+Q02485); test: as §1; assay type: tissue-based; conditions: Sprague-Dawley, isolated rat aorta; method in brief: as §2
[5] = biological target: T1, Voltage-gated L-type calcium channel; test: Inhibition of L-type voltage-dependent calcium channel in Sprague-Dawley rat aorta by Magnus method; assay type: tissue-based; method in brief: as §2
[6] = test system: Rattus norvegicus; test: Analgesic activity in Sprague-Dawley rat assessed as inhibition of formalin-induced pain at 3 mg/kg, po; assay type: functional
Method in brief: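 Rats received formalin by footpad injection, and phase II pain responses were scored. Compound given orally. Inhibition is expressed as % versus the control group, n = 5.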

Chain of Voltage-dependent N-type calcium channel subunit alpha-1B (Q00975 whole entry): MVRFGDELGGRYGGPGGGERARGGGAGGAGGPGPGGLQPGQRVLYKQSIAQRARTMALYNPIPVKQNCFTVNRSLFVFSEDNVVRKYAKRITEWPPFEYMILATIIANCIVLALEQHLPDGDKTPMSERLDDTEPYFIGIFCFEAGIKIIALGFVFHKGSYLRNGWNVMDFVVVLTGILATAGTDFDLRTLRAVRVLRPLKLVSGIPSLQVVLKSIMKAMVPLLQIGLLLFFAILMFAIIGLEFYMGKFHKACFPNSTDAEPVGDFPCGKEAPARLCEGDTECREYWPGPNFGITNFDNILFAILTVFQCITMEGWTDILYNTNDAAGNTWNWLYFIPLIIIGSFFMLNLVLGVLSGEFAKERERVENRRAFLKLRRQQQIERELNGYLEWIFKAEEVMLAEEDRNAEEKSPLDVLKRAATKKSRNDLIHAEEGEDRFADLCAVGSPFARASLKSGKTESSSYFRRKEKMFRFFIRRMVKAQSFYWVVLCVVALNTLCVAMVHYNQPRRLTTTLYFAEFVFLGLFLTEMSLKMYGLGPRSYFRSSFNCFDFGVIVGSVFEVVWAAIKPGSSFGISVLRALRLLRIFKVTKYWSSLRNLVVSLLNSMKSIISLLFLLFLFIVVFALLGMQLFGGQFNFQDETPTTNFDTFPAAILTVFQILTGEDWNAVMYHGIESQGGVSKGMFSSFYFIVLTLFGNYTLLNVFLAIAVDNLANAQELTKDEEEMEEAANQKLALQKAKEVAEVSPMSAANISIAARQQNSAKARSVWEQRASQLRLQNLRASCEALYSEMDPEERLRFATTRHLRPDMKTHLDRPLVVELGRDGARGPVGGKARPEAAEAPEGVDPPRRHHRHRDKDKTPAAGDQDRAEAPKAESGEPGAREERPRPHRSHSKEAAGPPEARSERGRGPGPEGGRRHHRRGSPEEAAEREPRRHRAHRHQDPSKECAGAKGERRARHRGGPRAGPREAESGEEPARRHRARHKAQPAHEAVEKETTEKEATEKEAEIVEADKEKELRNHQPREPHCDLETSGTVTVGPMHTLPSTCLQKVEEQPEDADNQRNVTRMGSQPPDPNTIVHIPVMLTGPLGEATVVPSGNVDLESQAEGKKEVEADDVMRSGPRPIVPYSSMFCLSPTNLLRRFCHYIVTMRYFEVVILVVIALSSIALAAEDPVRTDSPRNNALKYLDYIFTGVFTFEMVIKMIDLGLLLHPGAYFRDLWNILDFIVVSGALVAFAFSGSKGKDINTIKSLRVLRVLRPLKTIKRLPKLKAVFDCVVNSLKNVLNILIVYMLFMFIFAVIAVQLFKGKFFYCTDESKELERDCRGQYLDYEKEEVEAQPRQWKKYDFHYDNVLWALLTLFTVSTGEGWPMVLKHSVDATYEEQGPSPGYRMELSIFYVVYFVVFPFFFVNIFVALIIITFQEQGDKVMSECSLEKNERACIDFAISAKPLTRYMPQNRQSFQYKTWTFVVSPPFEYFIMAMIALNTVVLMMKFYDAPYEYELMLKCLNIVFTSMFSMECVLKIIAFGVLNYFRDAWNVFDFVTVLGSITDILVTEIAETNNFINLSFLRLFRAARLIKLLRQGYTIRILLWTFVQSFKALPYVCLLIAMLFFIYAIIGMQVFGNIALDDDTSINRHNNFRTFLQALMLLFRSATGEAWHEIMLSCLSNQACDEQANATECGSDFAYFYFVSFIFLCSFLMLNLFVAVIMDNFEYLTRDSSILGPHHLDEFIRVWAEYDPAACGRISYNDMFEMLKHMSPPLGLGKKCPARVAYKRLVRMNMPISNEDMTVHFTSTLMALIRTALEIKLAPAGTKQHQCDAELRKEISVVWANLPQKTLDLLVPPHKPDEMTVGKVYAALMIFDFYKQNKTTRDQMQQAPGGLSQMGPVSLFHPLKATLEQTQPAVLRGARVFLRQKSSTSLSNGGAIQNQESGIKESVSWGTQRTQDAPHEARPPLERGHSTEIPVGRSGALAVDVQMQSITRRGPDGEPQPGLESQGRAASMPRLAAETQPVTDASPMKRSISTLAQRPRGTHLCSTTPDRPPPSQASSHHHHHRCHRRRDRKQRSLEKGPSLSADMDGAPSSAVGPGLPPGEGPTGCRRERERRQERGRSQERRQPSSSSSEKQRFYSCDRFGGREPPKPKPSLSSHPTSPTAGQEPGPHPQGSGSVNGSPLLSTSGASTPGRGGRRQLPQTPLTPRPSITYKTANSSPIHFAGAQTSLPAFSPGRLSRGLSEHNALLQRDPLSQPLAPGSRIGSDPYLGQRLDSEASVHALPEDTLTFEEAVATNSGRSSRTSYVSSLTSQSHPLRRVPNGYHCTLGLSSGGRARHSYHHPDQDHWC

COc1c(Cl)cc(C2C(C(=O)O)=CNC=C2C(=O)OC/C=C/c2ccccc2)cc1Cl (stereo in doubt; (-)-3f)
IC50 [1]: 0.84 µM
inhibition (INH) [2]: 28%

NCC1(CC(=O)O)CCCCC1 [GABAPENTIN]
inhibition in vivo at 100 mg/kg [3]: 33%

COC(OC)C1=C(C(=O)OC/C=C/c2ccccc2)C(c2cccc(Cl)c2)C(C(=O)O)=CN1 (centres undefined)
IC50 [1]: 1.1 µM
inhibition at 10 µM [4]: 44%

O=C(O)C1=CNC=C(C(=O)OC/C=C/c2ccccc2)C1c1cccc(C(F)(F)F)c1 (centres undefined)
IC50 [1]: 1.2 µM
inhibition at 10 µM [4]: 40%

COC(OC)C1=C(C(=O)OC/C=C/c2ccccc2)C(c2cccc(Cl)c2)C(C(=O)O)=C(C)N1 (centres undefined)
IC50 [1]: 3 µM

COC(OC)C1=C(C(=O)OC/C=C/c2ccccc2)C(c2ccc(Cl)c(Cl)c2)C(C(=O)O)=CN1 (centres undefined)
IC50 [1]: 0.52 µM
inhibition at 10 µM [4]: 31%

COc1c(Cl)cc(C2C(C(=O)O)=CNC=C2C(=O)OC/C=C/c2ccccc2)cc1Cl (stereo in doubt; 3f)
IC50 [1]: 0.58 µM
inhibition (INH) [2]: 19%

COC(OC)C1=C(C(=O)OC/C=C/c2ccccc2)C(c2ccc(Cl)cc2)C(C(=O)O)=CN1 (centres undefined)
IC50 [1]: 1.1 µM
inhibition at 10 µM [4]: 7.9%

COc1c(Cl)cc(C2C(C(=O)O)=CNC(C(OC)OC)=C2C(=O)OC/C=C/c2ccccc2)cc1Cl (centres undefined)
IC50 [1]: 1.2 µM
inhibition at 10 µM [4]: 20%

O=C(O)C1=CNC=C(C(=O)OC/C=C/c2ccccc2)C1c1ccc(Cl)c(Cl)c1 (centres undefined)
IC50 [1]: 0.75 µM
inhibition at 10 µM [4]: 41%

COc1ccc(C2C(C(=O)O)=CNC=C2C(=O)OC/C=C/c2ccccc2)cc1Cl (centres undefined)
IC50 [1]: 1.3 µM
inhibition at 10 µM [4]: 15%

COC(OC)C1=C(C(=O)OC/C=C/c2ccccc2)C(c2cc(Cl)cc(Cl)c2)C(C(=O)O)=CN1 (centres undefined)
IC50 [1]: 1 µM
inhibition at 10 µM [4]: 4%

COC(OC)C1=C(C(=O)OC/C=C/c2ccccc2)C(c2cccc(C(F)(F)F)c2)C(C(=O)O)=CN1 (centres undefined)
IC50 [1]: 1.1 µM
inhibition at 10 µM [4]: 17%

O=C(O)C1=CNC=C(C(=O)OC/C=C/c2ccccc2)C1c1ccc(Cl)cc1 (centres undefined)
IC50 [1]: 1.2 µM
inhibition at 10 µM [4]: 16%

O=C(O)C1=CNC=C(C(=O)OC/C=C/c2ccccc2)C1c1cccc(Cl)c1 (centres undefined)
IC50 [1]: 1.6 µM
IC50 [5]: 9.1 µM

COc1ccc(C2C(C(=O)O)=CNC(C(OC)OC)=C2C(=O)OC/C=C/c2ccccc2)cc1Cl (centres undefined)
IC50 [1]: 1.5 µM
inhibition at 10 µM [4]: 26%

COc1c(Cl)cc(C2C(C(=O)O)=CNC=C2C(=O)OC/C=C/c2ccccc2)cc1Cl (single isomer, unassigned; (+))
IC50 [1]: 0.72 µM
inhibition (INH) [2]: 6.5%
IC50 [5]: 44 µM
inhibition in vivo at 3 mg/kg [6]: 35%
